Only some compounds are listed: those with a hit (about 3.6% of all), similar ones and a draw of the others.
HCV NS3 hel inh – inhibitors of HCV NS3 helicase, primary screen, biochemical, Cy5 molecular beacon fluorescence. actives 0.56% (n = 290,000). NS3 helicase DNA unwinding. inhibition, % at 10.9 µM;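 active means inhibition above the mean of all tested compounds plus 3 SD, set per campaign, cut at about 35% in these data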;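 further: 0% = DMSO wells and 100% = thioflavine S control wells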
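System: NS3 helicase fragment of HCV / Schedule: 1 h at 25 °C / Control set: DMSO alone as 0% and 110 µM thioflavine S as 100% / Reagent: Cy5/quencher beacon DNA duplex and ATP to start / Technique: Cy5 fluorescence / Replication: singlicate / Evaluation: % inhibition of end-to-start signal ratio versus controls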
FGF22 binding-1 – binders of human FGF22 protein, primary screen, FGF22 synaptogenesis inhibitor project, biophysical, thermal shift, single point | Fibroblast growth factor 22 (Homo sapiens), Q9HCT0 | recombinant FGF22 thermal shift, SYPRO orange fluorescence; percent of sucrose octasulfate shift, DMSO zero | activity (Tm shift, normalised), % at 9.99 µM | actives 1.5% (n = 340,000);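 active means mean Tm shift, scaled 0 neutral to 100 positive control, at about 1.3% or above, every replicate too, limit read from the data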
Target sequence (Q9HCT0 whole entry, looked up): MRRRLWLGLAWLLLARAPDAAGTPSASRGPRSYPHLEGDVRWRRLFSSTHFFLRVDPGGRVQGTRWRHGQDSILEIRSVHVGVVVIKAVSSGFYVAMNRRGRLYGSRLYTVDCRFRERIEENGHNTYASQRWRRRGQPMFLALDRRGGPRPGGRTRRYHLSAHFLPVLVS
DNA FID counter – compounds displacing fluorescent DNA intercalator, primary screen, artefact control for HCV NS3 helicase inhibitor project, biochemical, FID fluorescence; DNA fluorescent intercalator displacement; inhibition, % at 7.9 µM; actives 0.17% (n = 290,000); AID 1845, 2009; in the data active means inhibition above about 37%;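 further: 0% = vehicle and 100% = reference compound; higher means more ethidium bromide displaced from hairpin DNA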
NR3A LBD binder – binders of NR3A ligand-binding domain, primary screen, biophysical, differential scanning fluorimetry, uHTS. Glutamate receptor ionotropic, NMDA 3A (GRIN3A) ligand-binding domain. NR3A LBD differential scanning fluorimetry, Tm shift; 0% = protein alone, 100% = glycine-bound protein. Tm shift relative to glycine control, % at 25 µM. actives 2.5% (n = 340,000);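 active means melting temperature shift of at least 10% of the positive control shift, at one fixed dose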
EBNA-1 inh – EBNA-1 DNA-binding inhibitors, primary screen, biochemical, fluorescence polarization; AID 1950, 2009; actives 0.34% (n = 300,000); inhibition, % at 14.8 µM; in the data active means inhibition above about 28%
ZTA DNA inh – blocks Epstein-Barr virus ZTA, an EBNA-1 counter-screen | P03206 | ZTA-DNA binding, fluorescence polarization | inhibition, % at 11 µM | actives 0.15% (n = 320,000) | AID 2234; in the data active means inhibition above about 33%
Target sequence (P03206 whole entry, looked up): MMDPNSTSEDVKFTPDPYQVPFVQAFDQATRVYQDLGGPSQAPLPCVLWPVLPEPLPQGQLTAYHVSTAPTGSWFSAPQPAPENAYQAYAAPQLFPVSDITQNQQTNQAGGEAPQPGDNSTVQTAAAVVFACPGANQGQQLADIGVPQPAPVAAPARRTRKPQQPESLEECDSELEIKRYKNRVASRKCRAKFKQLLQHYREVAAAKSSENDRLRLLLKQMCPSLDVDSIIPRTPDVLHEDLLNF
EBNA-1 confirm – EBNA-1 DNA-binding inhibitors, retest, confirmation, biochemical, fluorescence polarization, triplicate; actives 35% (n = 830); shares compounds with EBNA-1 inh; Recombinant EBNA-1 DBD, Cy5-DNA fluorescence polarization; AID 2292, 2010; inhibition, % at 14.8 µM;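 active means mean inhibition across replicates above a set limit taken from the earlier primary screen, cut at about 28% in these data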;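 further: plate controls were EBNA-1 protein with DMSO for no effect and wells lacking EBNA-1 for full effect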
ZTA counter trip – EBV Zta DNA binding inhibitors, counter-screen for EBNA-1 inhibitor project, biochemical, fluorescence polarization, triplicate | shares compounds with EBNA-1 inh | Zta-ZRE DNA binding, Cy5 fluorescence polarization | inhibition, % at 11.1 µM | 830 tested, under 10 active | AID 2328, 2010;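 active means mean inhibition over triplicates above a set limit taken from the primary EBNA-1 screen, cut at about 37% in these data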;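 further: purified full length Zta protein with Cy5 labeled ZRE DNA probe; 0% = Zta with DMSO and 100% = wells lacking Zta protein; inhibitors lower polarization by freeing the labeled DNA probe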
ZTA inh confirm – EBV Zta binding to ZRE DNA, inhibitors, confirmation, biochemical, fluorescence polarization, triplicate; shares compounds with ZTA DNA inh; inhibition, % at 11.1 µM; actives 30% (n = 320); AID 2361, 2010;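 active means mean inhibition across triplicate runs above the hit threshold derived for the original primary screen, cut at about 33% in these data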;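 further: 0% = Zta with DMSO and 100% = wells lacking Zta protein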
EBNA1 counter – EBNA-1 DNA-binding inhibition, counter-screen for ZTA inhibitor project, biochemical, fluorescence polarization. AID 2362, 2010. inhibition, % at 14.8 µM. shares compounds with ZTA DNA inh. 320 tested, under 10 active; call rule not given here
FGF22 binding-2 – binders of human FGF22 protein, dose response, FGF22 synaptogenesis inhibitor project, biophysical, thermal shift, cherry-pick retest; shares compounds with FGF22 binding-1; recombinant FGF22 thermal shift, SYPRO orange fluorescence; thermal shift activity, °C (ΔTm) at 38 µM; actives 2% (n = 1,000);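 active means fitted rise in melting shift crosses a set limit at or below the top valid dose tested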
SYPRO no-protein – compound-only thermal shift signal without protein, dose response, artefact control for FGF22 binder project, biochemical, cherry-picked samples, RT-PCR instrument | shares compounds with FGF22 binding-1 | compound-only SYPRO orange thermal shift counter-screen, no protein | AC50, µM (highest dose often 38 µM) | actives 2% (n = 1,000) | AID 743019, 2013;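 active means rising signal whose fitted curve reaches the 0.54 level within the top valid dose, showing a melting point, actives reach about 13 µM in these data; inactive means the rest, including activity in the opposite direction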; further: value is where the raw curve crosses a fixed level and not half-maximal
* = called active by the depositor; i = inactive; nt = no result shown; + = active, no number.

SMILES | HCV NS3 hel inh | FGF22 binding-1 | DNA FID counter | NR3A LBD binder | EBNA-1 inh | ZTA DNA inh | EBNA-1 confirm | ZTA counter trip | others
C[C@H]1CN([C@@H](C)CO)C(=O)Cc2cc(NC(=O)Cc3ccccc3)ccc2O[C@@H]1CN(C)CC1CC1 | nt | 0 | nt | nt | nt | nt | nt | nt
C#CCOCCOCCOCCNc1nc(N2CCN(C(=O)CCCCCCCCCCNC(=O)[C@@H](CCSC)n3cc(CCO)nn3)CC2)nc(N2CCN(C(=O)CCCCCCCCCCNC(=O)[C@H](CCCN=C(N)N)n3cc(C[C@@H](C)CC)nn3)CC2)n1 | nt | nt | nt | -19 | 12 | 141* | nt | nt | ZTA inh confirm=62*;EBNA1 counter=-2
COc1ccc(-c2nc(SCC(=O)Nc3nccs3)c(-c3ccc(Cl)cc3)[nH]2)cc1 | -31 | 0 | -3 | 15* | 73* | 4 | 32* | -2
c1ccc(-c2ccc(C3=Nn4c(nnc4-c4cc(-c5ccccc5)n[nH]4)SC3)cc2)cc1 | -3 | 0 | -1 | 3 | 33* | 12 | 52* | 24
O=S(=O)(c1ccc2nc(-c3ccccc3)[nH]c2c1)N1CCN(c2ccc(Cl)cc2)CC1 | 8 | nt | 11 | 13* | 37* | 0 | 13 | 9
C[C@H]1CN([C@@H](C)CO)C(=O)c2cccc(NC(=O)Nc3ccc4c(c3)OCO4)c2O[C@H]1CN(C)S(=O)(=O)c1ccc(F)cc1 | nt | 0 | nt | nt | nt | nt | nt | nt
CN1C[C@H]2[C@@H](c3ccccc31)[C@H](CO)N2C(=O)Nc1cccc(F)c1 | nt | 0 | nt | nt | nt | nt | nt | nt
Cc1ccc(-c2csc(/C(C#N)=C/Nc3ccc4c(c3)OCCO4)n2)cc1 | 1 | 0 | 1 | -1 | 7 | 3 | nt | nt
COc1ccccc1C(=O)Nc1nnc(-c2ccc(F)cc2)s1 | -12 | 0 | -25 | -3 | + | 3 | 4 | 1
CCn1c(COc2ccccc2C)nnc1SCC(=O)Nc1cc(C)on1 | -4 | nt | 1 | -2 | 50* | 0 | 3 | 13
CCCc1cn(CC[C@@H]2CC[C@H](NC(=O)Nc3ccccc3F)[C@@H](CO)O2)nn1 | nt | 0 | nt | nt | nt | nt | nt | nt
NC(=O)c1c(-c2ccc(Cl)cc2Cl)csc1NC(=O)Cc1ccccc1 | 0 | nt | -9 | -1 | 29* | -11 | 6 | 12
COc1ccc(N2CCN(C(=S)Nc3ccc(F)cc3)CC2)cc1 | 6 | 0 | -9 | -1 | 34* | -17 | 25 | 7
COc1ccc2c3c(n(C)c2c1)[C@@H](CO)N(Cc1ccccc1F)CC31CN(C(=O)C2CCCC2)C1 | nt | -1 | nt | nt | nt | nt | nt | nt
COc1cc(NC(=O)CSc2nnnn2Cc2ccccc2)cc(OC)c1 | 5 | 0 | -16 | 1 | 0 | -17 | nt | nt
O=[N+]([O-])c1cccc(/C=N/Nc2nc(NCc3ccccc3)nc(N3CCOCC3)n2)c1 | -11 | nt | -18 | -5 | 49* | 11 | 71* | 0
COCCOC(=O)c1c(NC(=O)CNc2ccc(C)c(F)c2)sc(C(N)=O)c1C | 5 | 0 | 0 | 1 | 42* | -3 | 14 | 14
C/C=C/c1ccc([C@@H]2[C@@H](CO)N(CCC(F)(F)F)C23CN(C(C)=O)C3)cc1 | nt | 0 | nt | nt | nt | nt | nt | nt
CCOC(=O)c1cc2cc(CC(=O)c3ccc(OCC)cc3O)ccc2o1 | 0 | nt | 0 | -5 | 28* | -9 | 30* | 9
COc1ccc(-c2ccc3c(c2)C2CC3CCN2C(=O)C(C)(C)C)cc1 (configuration not stated) | nt | 0 | nt | -2 | nt | nt | nt | nt
O=C(C[C@H]1CC[C@H](NC(=O)Nc2ccc(F)cc2)[C@H](CO)O1)NCCN1CCCC1 | nt | 0 | nt | nt | nt | nt | nt | nt
C[C@H](CO)N1C[C@H](C)[C@@H](CN(C)C(=O)Nc2ccc(F)cc2)OCCCC[C@H](C)Oc2ccc(N(C)C)cc2C1=O | nt | -1 | nt | nt | nt | nt | nt | nt
Cc1cccc(COC(=O)Nc2ccc(NC(=O)c3ccccc3Cl)cc2)c1 | -9 | 0 | -10 | 0 | 48* | -13 | 5 | -5
O=c1sc2ccccc2n1Cc1ccccc1 | -6 | 0 | -3 | -1 | 0 | -15 | nt | nt
Cn1cc(/C=C2/SC(=O)N(CC(=O)Nc3ccc4c(c3)OCO4)C2=O)c2ccccc21 | -4 | nt | 2 | -1 | 56* | 3 | 64* | 14
COc1ccc(-n2nc(C(=O)Nc3ccc4c(c3)OCO4)c3ccccc3c2=O)c(OC)c1 | -6 | nt | 2 | -1 | 29* | -15 | 35* | -8
CCOc1ccc(N(CC(=O)N/N=C(\C)c2cccc(NC(C)=O)c2)S(=O)(=O)c2ccccc2)cc1 | -10 | 0 | -34 | -1 | 53* | -2 | 10 | 7
CC(C)=CCc1c(O)ccc2c1OC(c1ccc(O)c(O)c1)CC2=O (configuration not stated) | 12 | 0 | -10 | -4 | 7 | -13 | nt | nt
Cc1ccc(-c2nnn(CC(=O)NCCc3ccc4c(c3)OCO4)n2)cc1 | -3 | 8.9* | -4 | 0 | 44* | 6 | 10 | 9 | FGF22 binding-2=0.045;SYPRO no-protein=i
C=CCN1C(=O)C(CC(=O)Nc2ccc(OCC)cc2)N(Cc2ccccn2)C1=S (configuration not stated) | 2 | 1 | -25 | -6 | -9 | 8 | nt | nt

Assay outcomes from PubChem.
